Most compounds without a hit are left out; they make up all but 4% or so of the library.
C2C12 statin: protects C2C12 myotubes from simvastatin toxicity | ATP luminescence, 48 h; scaled: DMSO 0, geranylgeraniol control 100 | rescue of ATP level, % at 7.49 µM | 0.78% of 330,000 active;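 active = mean ATP rescue above about 67%, or every replicate alone reaching that limit, limit read from the data, passing the limit was not always enough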;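 note: myotubes were challenged with 10 µM simvastatin during compound exposure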
SIRT5 inh: inhibitors of human sirtuin-5 desuccinylase; Purified SirT5, succinyl-peptide AMC, trypsin-coupled fluorescence; inhibition, % at 15 µM; 1.1% of 330,000 active; AID 652115; in the data active = inhibition above about 15%
Target sequence (Q9NXA8 whole entry, looked up): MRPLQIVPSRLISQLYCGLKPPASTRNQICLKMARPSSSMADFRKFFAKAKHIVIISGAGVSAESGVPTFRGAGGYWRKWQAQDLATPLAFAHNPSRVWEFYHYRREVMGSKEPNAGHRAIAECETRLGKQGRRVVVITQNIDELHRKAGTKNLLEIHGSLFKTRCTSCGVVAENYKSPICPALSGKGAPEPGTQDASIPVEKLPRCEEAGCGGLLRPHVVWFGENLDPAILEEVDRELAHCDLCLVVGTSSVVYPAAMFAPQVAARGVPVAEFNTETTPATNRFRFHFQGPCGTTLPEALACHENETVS
rRNA inh HTS: inhibits bacterial ribosomal RNA function over humanized ribosomes. AID 720706. E. coli WT GFP vs humanized-ribosome RFP mutants, fluorescence, 24 h; active compounds read low; DMSO median 0, no signal -100. GFP signal change (wild-type ribosome), % (concentration not given with the values). 1.6% of 350,000 active;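 active = significant combined selectivity score with lowered wild-type GFP, culture density cut under 30%, mutant RFP and density less affected; inactive = any of these conditions unmet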
FGF22 binding-1: binders of recombinant human FGF22 by thermal shift. AID 651658. Q9HCT0. 1.5% of 340,000 active. SYPRO orange fluorescence; percent of sucrose octasulfate shift, DMSO zero. activity (Tm shift, normalised), % at 9.99 µM;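 active = mean Tm shift, scaled 0 neutral to 100 positive control, at about 1.3% or above, every replicate too, limit read from the data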
Target sequence (Q9HCT0 whole entry, looked up): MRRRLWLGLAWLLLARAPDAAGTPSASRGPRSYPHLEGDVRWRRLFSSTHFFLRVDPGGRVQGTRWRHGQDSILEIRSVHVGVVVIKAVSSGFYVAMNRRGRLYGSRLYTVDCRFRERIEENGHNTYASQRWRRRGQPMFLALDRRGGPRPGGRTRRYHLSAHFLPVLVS
E-sel inducer: induces E-selectin expression in human endothelial cells; P16581; HUVEC E-selectin immunofluorescence imaging; normalized: neutral wells 0, TNF-alpha wells 100; activation, % at 7.58 µM; 0.37% of 260,000 active; AID 686992;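 active = mean E-selectin-positive cell signal at least 10% of the positive control, reached in at least 60% of replicates, without over 20% cell loss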
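Read-out basis: % PE-positive cells; Test system: HUVEC primary endothelial cells; Technique: immunofluorescence imaging; Dosing: single-point compound dose.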
FN deposition inh: fibronectin deposition inhibition | 0.086% of 350,000 active | inhibition, % at 12.6 µM | AH1F fibroblasts, Alexa488-fibronectin deposition fluorescence, overnight;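 active = mean inhibition across replicates of 30% or more, regardless of how many single replicates reach that level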;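 note: positive control wells lacked labelled fibronectin entirely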
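Assay system: AH1F fibroblasts / Quantity: 10000 cells per well / Medium: DMEM plus 2% serum, read in PBS / Reagent: labelled fibronectin 24 nM / Dosing: single dose, pinned / Times: 1 h cell attachment, overnight exposure to compound and label / Signal: fluorescence, ex 485 nm, em 525 nm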
FGF22 binding-2: binders of human FGF22 by thermal shift. 2% of 1,000 active. thermal shift activity, °C (ΔTm) at 38 µM. recombinant FGF22 thermal shift, SYPRO orange fluorescence. shares compounds with FGF22 binding-1;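 active = fitted rise in melting shift crosses a set limit at or below the top valid dose tested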
FGF22 TSA: binders of human FGF22 by thermal shift | shares compounds with FGF22 binding-1 | Thermal shift assay, SYPRO orange, melting temperature shift | Tm shift (activity), % at 38 µM | 50 tested, under 10 active;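 active = compounds whose fitted dose curve of melting temperature shift rises past a set threshold within the tested doses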
SYPRO no-protein: compound-only SYPRO artifact for FGF22 binders. shares compounds with FGF22 binding-1. compound-only SYPRO orange thermal shift counter-screen, no protein. AC50, µM (highest dose often 38 µM). 2% of 1,000 active;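 active = rising signal whose fitted curve reaches the 0.54 level within the top valid dose, showing a melting point, actives reach about 13 µM in these data; inactive = the rest, including activity in the opposite direction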; note: value is where the raw curve crosses a fixed level and not half-maximal
Active calls of the source: *; i = inactive; . = no result shown; [ ] = remark or other dose.

SMILES	C2C12 statin	SIRT5 inh	rRNA inh HTS	FGF22 binding-1	E-sel inducer	FN deposition inh	FGF22 binding-2	SYPRO no-protein	others
CO[C@H]1CN(C)C(=O)c2ccc(NS(=O)(=O)c3ccc(Cl)cc3)cc2OC[C@@H](C)N(C(=O)NC(C)C)C[C@H]1C	-14.6	0.5	-4.9	36.4*	-0.3	3.4	-0.001[42 µM]	i
COc1ccccc1C(=O)NNC(=O)c1cccc(F)c1	.	.	.	.	.	6.0	.	.
CCS(=O)(=O)N1CC(=O)N2[C@H](CO)[C@@H](c3ccc(-c4ccccc4F)cc3)[C@@H]2C1	.	-2.2	0.2	1.3*	0.3	.	0.046	i
COc1ccc(S(=O)(=O)Nc2cccc3c2O[C@@H](CN(C)C(=O)NC(C)C)[C@@H](C)CN([C@H](C)CO)C3=O)cc1	.	-2.4	-1.3	-0.1	.	.	.	.
O=C(CN1C(=O)NC2(CCCCCC2)C1=O)Nc1ccc(S(=O)(=O)N2CCOCC2)cc1	-0.2	0.8	6.5	.	.	.	.	.
O=[N+]([O-])c1ccc(Nc2ccccc2)nc1	.	3.2	17.8	1.4*	.	-1.4	-0.016	i
O=C(COC(=O)c1ccccc1Br)NCCC1=CCCCC1	-0.4	0.8	-50.7*	23.9*	4.6	5.8	0.053	i
O=C(NC1CCCC1)c1cc(-c2cccc(Cl)c2)on1	-4.1	-1.1	-56.8	-0.2	.	0.6	.	.
c1ccc(Nc2c3c(nc4ccccc24)CCC3)cc1	.	-0.2	-12.5	0.9	.	9.5	.	.
O=C(COC(=O)c1cc(S(=O)(=O)N2CCOCC2)ccc1Cl)NC1CC1	1.7	-3.6	8.1	0.0	.	-6.0	.	.
C[C@@H]1CN([C@@H](C)CO)C(=O)c2cc(NC(=O)Cc3cn(C)c4ccccc34)ccc2O[C@H]1CN(C)S(C)(=O)=O	25.6	2.4	0.0	2.6*	0.1	-9.2	0.111[42 µM]	i
C[C@@H]1CN([C@@H](C)CO)C(=O)c2cc(NS(=O)(=O)c3cn(C)cn3)ccc2O[C@@H]1CN(C)CC1CC1	4.7	-0.8	6.7	1.4*	-0.2	.	0.037[42 µM]	i
COc1cc(NC(=O)C2CCC(CNS(=O)(=O)c3csc(C(N)=O)c3)CC2)cc(OC)c1 (stereo not given)	3.3	2.2	-10.6	1.8*	.	-9.6	-0.306	i
CN(C)c1nc(N(C)C)nc(N2CCCCC2)n1	8.9	.	.	.	.	3.5	.	.
CC(C)NC(=O)N(C)C[C@@H]1Oc2ccc(NC(=O)Nc3ccccc3)cc2C(=O)N([C@H](C)CO)C[C@@H]1C	-6.8	-4.2	3.2	0.3	-3.6	.	.	.
C[C@@H]1CN([C@H](C)CO)S(=O)(=O)c2ccc(-c3cncnc3)cc2O[C@@H]1CN(C)C(=O)CN(C)C	-7.4	1.5	11.4	15.3*	0.3	-8.0	0.109	i
CC(C)NC(=O)N(C)C[C@H]1OCCCC[C@H](C)Oc2ccc(NC(=O)Nc3cccc4ccccc34)cc2C(=O)N([C@H](C)CO)C[C@@H]1C	.	1.0	0.5	-0.5	.	10.7	.	.
O=C(O)Cn1cc(/C=N/NC(=O)c2cc3cc(Br)ccc3o2)c2ccccc21	.	9.9	3.6	1.4*	.	1.1	-0.036	i
O=C(CCNC(=O)c1ccccc1Cl)Nc1nc2ccc(F)cc2s1	2.6	-3.7	3.0	2.7*	-0.4	2.7	0.035	i
CCN1C(=O)C(CC(=O)Nc2ccc(F)cc2)N(Cc2ccc3c(c2)OCO3)C1=S (stereo not given)	.	-1.0	.	2.9*	-0.1	2.4	-0.21	i	FGF22 TSA=0.0
Cn1cc([N+](=O)[O-])c(C(=O)Nc2ccc3nc(-c4ccccc4)[nH]c3c2)n1	-11.3	5.3	5.1	14.7*	.	-6.2	0.219	i
COc1ccccc1/C=C/C(=O)NCC(=O)N/N=C/c1ccccc1	.	-0.6	-10.8	-0.1	.	.	.	.
COc1ccc2c3c(n(C)c2c1)[C@@H](CO)N(C(=O)NC1CCCC1)CC31CCN(C)CC1	.	-1.6	3.9	-0.3	-0.1	.	.	.
CC(C)c1c(C(=O)N/N=C/c2c[nH]c3ccccc23)nnn1-c1nonc1N	-21.3	5.8	-17.9*	2.3*	.	1.0	.	i	FGF22 TSA=0.7
Cc1ccc(S(=O)(=O)NCCSc2nnnn2-c2ccccc2)cc1	-0.5	0.2	-8.6	34.9*	.	.	0.194	i
SMILES	C2C12 statin	SIRT5 inh	rRNA inh HTS	FGF22 binding-1	E-sel inducer	FN deposition inh	FGF22 binding-2	SYPRO no-protein	others
O=C(C1CCOCC1)N1CC2(C1)[C@@H](c1ccccc1)[C@@H](CO)N2Cc1ccccc1F	.	-6.0	-4.0	1.5*	0.0	-22.6	0.019	i
CO[C@H]1CN(C)C(=O)c2ccc(NC(=O)C3CC3)cc2OC[C@H](C)N(C(=O)C2CCCCC2)C[C@@H]1C	.	.	-1.6	.	.	-5.9	.	.
Cc1ccc(-c2c(C(=O)O)c(C(=O)O)c3n2CCC3)cc1	.	-3.9	14.8	0.2	0.2	2.3	.	.
CC(C)n1c(=O)c2ccccc2n1Cc1cn(-c2ccc(Cl)cc2)nn1	4.1	-8.8	-26.1	2.6*	8.6	3.2	0.387	i
Cc1c(NC(=O)CN2CCN(c3ccc(O)cc3)CC2)c(=O)n(-c2ccccc2)n1C	.	0.7	15.6	-1.8	1.0	-5.0	.	.
O=C(Nc1ccc(Cl)cc1)N[C@@H]1CC[C@@H](CCNS(=O)(=O)c2ccccc2F)O[C@H]1CO	-7.9	-0.4	-8.2	1.6*	1.0	-10.4	0.112[42 µM]	i	FGF22 TSA=0.0
Cc1ccc(S(=O)(=O)Nc2ccc3c(c2)C(=O)N([C@@H](C)CO)C[C@H](C)[C@H](CN(C)C(=O)Nc2cccc4ccccc24)OCCCC[C@@H](C)O3)cc1	.	0.3	-1.4	-0.7	-0.2	1.4	.	.
COc1ccccc1NS(=O)(=O)c1cc(C(=O)Nc2ccc(S(=O)(=O)Nc3onc(C)c3C)cc2)ccc1C	2.0	1.6	-20.5*	1.8*	.	3.9	0.23	i
COc1ccc2c3c([nH]c2c1)[C@@H](CO)N(C(=O)CN1CCOCC1)CC31CN(Cc2ccccc2)C1	.	-7.9	5.9	-0.2	1.3	1.9	.	.

Screening results (PubChem BioAssay)
